One data set concerns Mycobacterium kansasii. As to the kind of experiment: Antimycobacterial activity against Mycobacterium kansasii CNCTC My 235/80 after 10 to 14 days by microdilution panel method. In kind it is functional. The gist of the method: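 Microdilution panel method. Strain obtained from Czech National Collection of Type Cultures (CNCTC My 235/80). MIC in μg/mL read visually as the lowest compound concentration that inhibited mycobacterial growth.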
A general note: Dilution methods test growth across graded concentrations, often in twofold steps.

Another data set relates to HepG2. Nature of the data set: Cytotoxicity against human HepG2 cells. The class given is cell-based.
For data set [1], the system named is Mycobacterium tuberculosis. Nature of the data set: Antimycobacterial activity against Mycobacterium tuberculosis H37Rv CNCTC My 331/88 after 10 to 14 days by microdilution panel method. The class given is functional. The gist of the method:
(§1)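 Whole-cell microdilution panel assay on strains from the Czech National Collection of Type Cultures (M. tuberculosis H37Rv My 331/88, M. avium ssp. avium Chester My 80/72, M. avium My 152/73). MIC (μg/mL) was read visually as the lowest concentration of compound that inhibited mycobacterial growth.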

Data set [2] in a line: Selectivity index, ratio of IC50 for human HepG2 cells to MIC for Mycobacterium tuberculosis H37Rv CNCTC My 331/88. In kind it is functional. The gist of the method: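 Cytotoxicity was measured as the decrease in viability of human liver Hep G2 cells, read colorimetrically by tetrazolium salt reduction over a dilution series. IC50 was taken from this readout, and SI was calculated as the Hep G2 IC50 divided by the M. tuberculosis H37Rv MIC from the microdilution panel assay.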

A short description of data set [3]: Lipophilicity, log K of the compound in methanol-water mixture by HPLC analysis. The class given is physicochemical.
Data set [4] concerns Mycobacterium avium. Nature of the data set: Antimycobacterial activity against Mycobacterium avium CNCTC My 80/72 after 10 to 14 days by microdilution panel method. The class given is functional. The gist of the method: as §1
Data set [5] deals with Mycobacterium avium. As to the kind of experiment: Antimycobacterial activity against Mycobacterium avium CNCTC My 152/73 after 10 to 14 days by microdilution panel method. In kind it is functional. The gist of the method: as §1
Data set [6] has as its system Mycobacterium tuberculosis. As to the kind of experiment: Ratio of pyrazinamide MIC to compound MIC for Mycobacterium tuberculosis H37Rv CNCTC My 331/88. The class given is functional.

Bounds are passed on as bounds.

Usually MIC stands for the lowest concentration found to suppress growth. The low end stands for inhibition by little substance, the high end for a need for much substance. By IC50 is commonly meant the point on the concentration scale where inhibition reaches its midpoint. A lower IC50 goes with greater potency in that assay. Consider `N#Cc1cnc(C#N)c(NCc2ccc(Cl)cc2)n1`, for which the minimum inhibitory concentration (MIC) is 46 µM in the data set on Mycobacterium kansasii, 93 µM in data set [1], more than 100 µg/mL in the data set with Mycobacterium avium [4] and more than 100 µg/mL against Mycobacterium avium [5]. Further, in the data set on HepG2, the half-inhibitory concentration (IC50) was found to be 35.5 µM. Also, in data set [2], the “Selectivity Index” value was found to be 0.4. In data set [3], the “log K” value was 0.5735.

As to `COc1ccc(CNc2nc(C#N)cnc2C#N)cc1`, the minimum inhibitory concentration (MIC) in the data set with Mycobacterium kansasii was 99 µM; in data set [1], 188 µM; in the data set with Mycobacterium avium [4], more than 100 µg/mL; in the data set on Mycobacterium avium [5], more than 100 µg/mL. The compound also yielded a half-maximal inhibitory concentration (IC50) in the data set on HepG2 of 95.9 µM. Also, in data set [2], the “Selectivity Index” value worked out at 0.5. The “log K” value in data set [3] is recorded as 0.3259.

On to `N#Cc1cnc(C#N)c(NCc2cccc(C(F)(F)F)c2)n1`, for which the MIC (with Mycobacterium kansasii; in data set [1]; against Mycobacterium avium [4]; in the data set on Mycobacterium avium [5]) was more than 100 µg/mL each time. The “log K” value in data set [3] is 0.5615.

Regarding `N#Cc1cnc(C(N)=O)c(NCc2ccc(Cl)cc2)n1`, the MIC (in the data set on Mycobacterium kansasii; in data set [1]; in the data set on Mycobacterium avium [4]; against Mycobacterium avium [5]) was more than 100 µg/mL in each case. For the same compound, the “log K” value in data set [3] amounted to 0.5421.

With `N#Cc1cnc(C(N)=O)c(NCc2cccc(Cl)c2)n1`, the MIC (against Mycobacterium kansasii; in data set [1]; against Mycobacterium avium [4]; in the data set on Mycobacterium avium [5]) was more than 100 µg/mL throughout. Besides, the “log K” value in data set [3] came out at 0.5141.

Consider `N#Cc1cnc(C(N)=O)c(NCc2ccc(N)cc2)n1`, for which the MIC was more than 100 µg/mL in the data set on Mycobacterium kansasii, 47 µM in data set [1], more than 100 µg/mL against Mycobacterium avium [4] and more than 100 µg/mL in the data set with Mycobacterium avium [5]. Moreover, the IC50 in the data set on HepG2 was more than 1000 µM. For the same compound, the “Selectivity Index” value in data set [2] was more than 21.3. In data set [3], the “log K” value was -0.2005.

On to `NNC(=O)c1ccncc1` [ISONIAZID], for which the minimal inhibitory concentration (MIC) in the data set with Mycobacterium kansasii was 91 µM; in data set [1], 11 µM; with Mycobacterium avium [4], 46 µM; in the data set with Mycobacterium avium [5], 23 µM.

In the case of `N#Cc1cnc(C#N)c(NCc2cccc([N+](=O)[O-])c2)n1`, the minimum inhibitory concentration (MIC) (against Mycobacterium kansasii; in data set [1]; with Mycobacterium avium [4]; against Mycobacterium avium [5]) was more than 100 µg/mL throughout. Further, the “log K” value in data set [3] amounted to 0.2049.

For the compound `N#Cc1cnc(C#N)c(NCc2ccccc2)n1`, the MIC in the data set with Mycobacterium kansasii was 106 µM; in data set [1], 53 µM; against Mycobacterium avium [4], 106 µM; with Mycobacterium avium [5], 53 µM. In the data set with HepG2, this compound gave an IC50 of 60.8 µM. Also, the “Selectivity Index” value in data set [2] is given as 1.1. Also, the “log K” value in data set [3] is recorded as 0.335.

Take `Cc1ccc(CNc2nc(C#N)cnc2C(N)=O)cc1`: the MIC is more than 100 µg/mL with Mycobacterium kansasii, 47 µM in data set [1], more than 100 µg/mL in the data set on Mycobacterium avium [4] and more than 100 µg/mL in the data set with Mycobacterium avium [5]. Besides, the half-inhibitory concentration (IC50) in the data set with HepG2 was determined as 54.6 µM. The “Selectivity Index” value in data set [2] was found to be 1.2. Besides, in data set [3], the “log K” value is listed as 0.5533.

For `N#Cc1cnc(C#N)c(NCc2ccc(Cl)c(Cl)c2)n1`, the MIC (with Mycobacterium kansasii; in data set [1]; in the data set on Mycobacterium avium [4]; against Mycobacterium avium [5]) was more than 100 µg/mL each time. Also, in data set [3], the “log K” value worked out at 0.783.

For `N#Cc1cnc(C(N)=O)c(NCc2ccc(Cl)c(Cl)c2)n1`, the MIC (against Mycobacterium kansasii; in data set [1]; against Mycobacterium avium [4]; in the data set with Mycobacterium avium [5]) was more than 100 µg/mL each time. For the same compound, the “log K” value in data set [3] was 0.7353.

Regarding `COc1ccc(CNc2nc(C#N)cnc2C(N)=O)cc1`, the MIC (against Mycobacterium kansasii; in data set [1]; in the data set with Mycobacterium avium [4]; with Mycobacterium avium [5]) was more than 100 µg/mL in each case. In addition, the “log K” value in data set [3] amounted to 0.3074.

In the case of `N#Cc1cnc(C#N)c(NCc2ccc(N)cc2)n1`, the minimal inhibitory concentration (MIC) in the data set on Mycobacterium kansasii was more than 100 µg/mL; in data set [1], 100 µM; in the data set with Mycobacterium avium [4] it was more than 100 µg/mL; in the data set with Mycobacterium avium [5] it was more than 100 µg/mL. For the same compound, the midpoint of inhibition in the data set with HepG2, the IC50, lay at 549 µM. In addition, the “Selectivity Index” value in data set [2] stood at 5.5. Further, in data set [3], the “log K” value was -0.1621.

On to `Cc1ccc(CNc2nc(C#N)cnc2C#N)cc1`, for which the MIC is more than 100 µg/mL in the data set on Mycobacterium kansasii, 25 µM in data set [1], more than 100 µg/mL with Mycobacterium avium [4] and more than 100 µg/mL in the data set with Mycobacterium avium [5]. The compound further registered a half-inhibitory concentration (IC50) in the data set with HepG2 of 70.8 µM. The “Selectivity Index” value in data set [2] was determined as 2.8. Also, in data set [3], the “log K” value is 0.5598. Besides, the Ratio in data set [6] is reported as 2.

Take `N#Cc1cnc(C(N)=O)c(NCc2ccccc2)n1`: the MIC (against Mycobacterium kansasii; in data set [1]; in the data set on Mycobacterium avium [4]; against Mycobacterium avium [5]) was more than 100 µg/mL in each case. Further, the “log K” value in data set [3] was 0.326.

Take `N#Cc1cnc(C(N)=O)c(NCc2cccc([N+](=O)[O-])c2)n1`: the MIC in the data set with Mycobacterium kansasii is more than 100 µg/mL; in data set [1], 84 µM; in the data set on Mycobacterium avium [4], more than 100 µg/mL; in the data set on Mycobacterium avium [5], more than 100 µg/mL. The compound further displayed an IC50 in the data set with HepG2 of 457 µM. Besides, the “Selectivity Index” value in data set [2] came out at 5.4. In addition, in data set [3], the “log K” value worked out at 0.1331.

For the compound `NC(=O)c1cnccn1` [PYRAZINAMIDE], the minimum inhibitory concentration (MIC) was more than 100 µg/mL against Mycobacterium kansasii, 51 µM in data set [1], more than 100 µg/mL in the data set with Mycobacterium avium [4] and more than 100 µg/mL in the data set on Mycobacterium avium [5]. The “Selectivity Index” value in data set [2] is given as 775.

Turning to `N#Cc1cnc(C(N)=O)c(NCc2cccc(C(F)(F)F)c2)n1`, the MIC against Mycobacterium kansasii was more than 100 µg/mL; in data set [1], 78 µM; with Mycobacterium avium [4], more than 100 µg/mL; against Mycobacterium avium [5] it was more than 100 µg/mL. This compound had an IC50 with HepG2 of 27.8 µM. Besides, the “Selectivity Index” value in data set [2] worked out at 0.4. Also, the “log K” value in data set [3] is given as 0.5104.

For `Cc1ccccc1CNc1nc(C#N)cnc1C#N`, the minimum inhibitory concentration (MIC) (in the data set on Mycobacterium kansasii; in data set [1]; in the data set with Mycobacterium avium [4]; against Mycobacterium avium [5]) was more than 100 µg/mL in each case. The “log K” value in data set [3] is on record as 0.5043.

As to `N#Cc1cnc(C#N)c(NCc2cccc(Cl)c2)n1`, the MIC in the data set with Mycobacterium kansasii is 46 µM; in data set [1], 46 µM; in the data set on Mycobacterium avium [4], more than 100 µg/mL; against Mycobacterium avium [5] it was more than 100 µg/mL. This compound also yielded an IC50 with HepG2 of 40 µM. In addition, the “Selectivity Index” value in data set [2] was 0.9. For the same compound, the “log K” value in data set [3] came out at 0.5456.

(Values after ChEMBL document CHEMBL2311333, “Synthesis and antimycobacterial evaluation of pyrazinamide derivatives with benzylamino substitution” (Bioorg Med Chem Lett, 2013).)
